From ChEMBL document CHEMBL3808335, “Discovery of KLS-13019, a Cannabidiol-Derived Neuroprotective Agent, with Improved Potency, Safety, and Permeability” (ACS Med Chem Lett, 2016)
Values after ≈ are worked out from the molar mass of the structure shown.

Legend:
[1] = Toxicity in rat hippocampal neurons assessed as neuronal viability after 5 hrs by carboxyfluorescein diacetate dye based fluorimetric analysis; set-up: species or system Hippocampal neurone; settings: read-out: TC50
in vitro = settings: rat, rat hippocampal neurons
[2] = Neuroprotective activity in rat hippocampal neurons assessed as protection against ammonium acetate induced cell death by measuring neuronal viability after 5 hrs by carboxyfluorescein diacetate dye based fluorimetric analysis; format: functional, Hippocampal neurone
Procedure, shortened: (§1)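 Ammonium acetate (300 μM) used as toxin. Viability read by CFDA fluorescence, cell death by propidium iodide. Full efficacy defined as the fluorescence of neurons without toxin.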

[3] = Efflux ratio of permeability from basolateral to apical over apical to basolateral side in human Caco cells; settings: Caco-2
[4] = Neuroprotective activity in rat hippocampal neurons assessed as protection against ethanol induced cell death after 5 hrs by propidium iodide staining based fluorimetric analysis; format: functional, Hippocampal neurone
Procedure, shortened: (§2)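 Ethanol (30 mM) used as toxin. Viability read by CFDA fluorescence, cell death by propidium iodide. Full efficacy defined as the fluorescence of neurons without toxin.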

MDR1 [5] = assay: Apparent permeability from apical to basolateral side in MDCK cells expressing MDR1; settings: dog
Cannabinoid receptor 1 [6] = target: T1, Cannabinoid receptor 1 (Homo sapiens, UniProt P21554); assay: Displacement of [3H]CP 55940 from human recombinant CB1 receptor expressed in CHO cell membranes at 10 uM after 120 mins by scintillation counting analysis
T1 sequence (P21554 whole entry): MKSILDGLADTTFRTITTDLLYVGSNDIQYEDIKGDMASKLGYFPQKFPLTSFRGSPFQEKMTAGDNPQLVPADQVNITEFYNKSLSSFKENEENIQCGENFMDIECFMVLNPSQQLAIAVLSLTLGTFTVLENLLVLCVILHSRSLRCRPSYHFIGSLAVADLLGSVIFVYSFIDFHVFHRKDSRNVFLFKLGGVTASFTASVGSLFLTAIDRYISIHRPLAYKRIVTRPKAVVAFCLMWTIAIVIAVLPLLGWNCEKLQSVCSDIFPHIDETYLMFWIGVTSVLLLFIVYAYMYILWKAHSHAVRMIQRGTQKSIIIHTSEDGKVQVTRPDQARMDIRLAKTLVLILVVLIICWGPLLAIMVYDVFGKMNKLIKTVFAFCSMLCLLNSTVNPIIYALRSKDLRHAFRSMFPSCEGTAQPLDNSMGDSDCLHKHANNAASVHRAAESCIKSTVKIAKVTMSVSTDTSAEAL

[7] = Neuroprotective activity in rat hippocampal neurons assessed as protection against ethanol induced cell death by measuring neuronal viability after 5 hrs by carboxyfluorescein diacetate dye based fluorimetric analysis; format: functional, Hippocampal neurone; procedure, shortened: as §2
MDR1 [8] = assay: Efflux ratio of permeability from basolateral to apical over apical to basolateral side in MDCK cells expressing MDR1; settings: dog
[9] = target: Cannabinoid receptor 2 (Homo sapiens) (UniProt P34972); assay: Displacement of [3H]WIN 55212-2 from human recombinant CB2 receptor expressed in CHO cell membranes at 10 uM after 120 mins by scintillation counting analysis
Chain of Cannabinoid receptor 2 (Homo sapiens) (P34972 whole entry): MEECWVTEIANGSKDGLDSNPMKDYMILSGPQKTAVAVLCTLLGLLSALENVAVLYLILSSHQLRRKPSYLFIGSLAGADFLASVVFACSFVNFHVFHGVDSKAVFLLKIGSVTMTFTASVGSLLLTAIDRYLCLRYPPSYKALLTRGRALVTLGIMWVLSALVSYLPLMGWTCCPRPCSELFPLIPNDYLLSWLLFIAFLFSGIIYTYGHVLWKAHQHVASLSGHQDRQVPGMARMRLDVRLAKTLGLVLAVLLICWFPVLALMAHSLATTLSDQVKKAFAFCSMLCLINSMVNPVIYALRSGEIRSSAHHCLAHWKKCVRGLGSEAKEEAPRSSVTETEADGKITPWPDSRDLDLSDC

[10] = Neuroprotective activity in rat hippocampal neurons assessed as protection against ammonium acetate induced cell death after 5 hrs by propidium iodide staining based fluorimetric analysis; format: functional, Hippocampal neurone; procedure, shortened: as §1
[11] = Kinetic aqueous solubility of the compound at pH 7.4
[12] = Apparent permeability from apical to basolateral side in human Caco cells; settings: Caco-2
Cannabinoid receptor 1 [13] = target: T1, Cannabinoid receptor 1; assay: Displacement of [3H]CP 55940 from human CB1 receptor after 1 hr by liquid scintillation spectrometry
[14] = Rattus norvegicus, Hippocampal neurone, 5 h, read-out: EC50

SMILES | EC50 [2, 14] [µM] | EC50 [4, 14] [µM] | EC50 [7, 14] [µM] | EC50 [10, 14] [µM] | further results
C=C(C)[C@@H]1CCC(C)=C[C@H]1c1c(O)cc(CC2CN(C(C)=O)C2)cc1O | 0.04 | 0.05 | 0.08 | 0.04 | CC50 at 5 h [1]: 300 µM; selectivity ratio at 5 h (in vitro): 7500; efflux ratio [3]: 0.53; Papp A→B (MDR1 [5]): 35 ×10⁻⁶ cm/s; inhibition (Cannabinoid receptor 1 [6]): 13%; efflux ratio (MDR1 [8]): 1.02; inhibition [9]: 56%; solubility kinetic [11]: 87 µM (≈ 30.9 µg/mL); Papp A→B [12]: 49 ×10⁻⁶ cm/s
C=C(C)[C@@H]1CCC(C)=C[C@H]1c1c(O)cc(CCCCC)cc1O [CANNABIDIOL] | 2 | 3 | 1 | 4 | CC50 at 5 h [1]: 33 µM; Papp A→B (MDR1 [5]): < 2.23 ×10⁻⁶ cm/s; solubility kinetic [11]: 17 µM (≈ 5.35 µg/mL); Papp A→B [12]: < 1.5 ×10⁻⁶ cm/s
CCCCCCC(C)(C)c1cc(O)c(C2CCCCC2)c(O)c1 |  |  |  |  | Ki (Cannabinoid receptor 1 [13]): 0.011 µM
C=C(C)[C@@H]1CCC(C)=C[C@H]1c1c(O)cc(CC2CN(C(=O)OCC)C2)cc1O | 0.11 | 0.02 | 0.03 | 0.05 | CC50 at 5 h [1]: > 100 µM; selectivity ratio at 5 h (in vitro): 900; efflux ratio [3]: 0.5; Papp A→B (MDR1 [5]): 11 ×10⁻⁶ cm/s; inhibition (Cannabinoid receptor 1 [6]): 19%; efflux ratio (MDR1 [8]): 0.97; inhibition [9]: 37%; solubility kinetic [11]: 16.6 µM (≈ 6.4 µg/mL); Papp A→B [12]: 22 ×10⁻⁶ cm/s
C=C(C)[C@@H]1CCC(C)=C[C@H]1c1c(O)cc(CCNC(C)=O)cc1O | > 100 | 17 | 30 | > 100 | 
C=C(C)[C@@H]1CCC(C)=C[C@H]1c1c(O)cc(CCn2nccn2)cc1O | > 100 | > 100 | > 100 | > 100 | 
C=C(C)[C@@H]1CCC(C)=C[C@H]1c1c(O)cc(CCCCC(=O)O)cc1O | 4 | 7 | 10 | 30 | 
C=C(C)[C@@H]1CCC(C)=C[C@H]1c1c(O)cc(CC2COC2)cc1O | 35 | 10 | 18 | 20 | 
C=C(C)[C@@H]1CCC(C)=C[C@H]1c1c(O)cc(CCOCC)cc1O | 36 | 3 | 0.3 | 0.2 | 
C=C(C)[C@@H]1CCC(C)=C[C@H]1c1c(O)cc(CC2CN(C)C2)cc1O |  |  |  |  | EC50 ([2]; hippocampal neurone): ND(toxic); EC50 ([4]; hippocampal neurone): ND(toxic); EC50 ([7]; hippocampal neurone): ND(toxic); EC50 ([10]; hippocampal neurone): ND(toxic)
C=C(C)[C@@H]1CCC(C)=C[C@H]1c1c(O)cc(CCn2ccnn2)cc1O | 3 | 2 | 5 | 1 | CC50 at 5 h [1]: > 100 µM; inhibition (Cannabinoid receptor 1 [6]): 6%; inhibition [9]: 1%
C=C(C)[C@@H]1CCC(C)=C[C@H]1c1c(O)cc(CC(=O)N2CCOCC2)cc1O | > 100 | > 100 | > 100 | > 100 | 
C=C(C)[C@@H]1CCC(C)=C[C@H]1c1c(O)cc(O)cc1CC1CN(C(C)=O)C1 | > 100 | > 100 | > 100 | > 100 | 
C=C(C)[C@@H]1CCC(C)=C[C@H]1c1c(O)cc(CCN2CCOCC2)cc1O | > 100 | 24 | 5 | 20 | 
C=C(C)[C@@H]1CCC(C)=C[C@H]1c1c(O)cc(CCCCCO)cc1O | > 100 | > 100 | 54 | > 100 | 
